Results as given in ChEMBL document CHEMBL1134346, “Labeling and evaluation of N-[11C]methylated quinoline-2-carboxamides as potential radioligands for visualization of peripheral benzodiazepine receptors” (J Med Chem, 2001).

Organism: Rattus norvegicus
Assay: Tissue (cortex) distribution in Albino male CD rats after 90 minutes expressed as percent of injected dose per gram of organ.
Type: ADME, organism-based
Conditions: in vivo, 1.5 h
Summary of the method: (§1)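 Radioligand given in saline into tail vein of male albino CD rats (225-250 g); 100-200 µCi per animal, 1-2 Ci/µmol at injection depending on radioligand. Three rats per time point were decapitated under light ether anaesthesia. Blood, plasma, brain regions and washed organs were weighed and gamma-counted. Uptake is %I.D./g tissue, mean ± SD.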

I.D./g	Compound
0.06%	CCC(C)N(C)C(=O)c1nc2ccccc2c(-c2ccccc2F)c1C (stereo not given)

Target: Translocator protein (Rattus norvegicus) (UniProt P16257)
Assay: Tissue (adrenal gland) concentration of radioactivity at 30 min post-injection into Albino male CD rats after pretreatment with cold PK 11195.
Type: functional, tissue-based
Conditions: not given
Summary of the method: (§2)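 Separate groups of five rats received tail-vein PK 11195 (1.4-1.6 mg; 5 mg/kg) in 30 µL DMSO:EtOH 1:1, or vehicle alone, immediately before iv radioligand (90-170 µCi in saline, 0.9-1 Ci/µmol). Rats were decapitated at 30 min and tissues gamma-counted; values are %I.D./g.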

Translocator protein (Rattus norvegicus), sequence (P16257 whole entry, looked up): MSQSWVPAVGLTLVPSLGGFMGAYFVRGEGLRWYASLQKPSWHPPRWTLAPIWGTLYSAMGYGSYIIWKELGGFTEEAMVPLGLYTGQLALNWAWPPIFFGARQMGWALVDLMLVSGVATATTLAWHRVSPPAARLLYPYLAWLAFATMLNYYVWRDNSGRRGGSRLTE

I.D./g	Compound
< 0.78%	CCC(C)N(C)C(=O)c1nc2ccccc2c(-c2ccccc2F)c1C (stereo not given)

Organism: Rattus norvegicus
Assay: Tissue (muscle) distribution in Albino male CD rats after 90 minutes expressed as percent of injected dose per gram of organ.
Type: ADME, organism-based
Conditions: in vivo, 1.5 h
Summary of the method: (§3)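 Male albino CD rats (225-250 g) received the 11C-labelled radioligand in saline by tail-vein injection. Three rats per time point were decapitated under light ether anaesthesia at 5, 15, 30, 60 or 90 min. Blood was collected heparinized and plasma separated by centrifugation. The pituitary was dissected from the brain. Lung, liver (three-lobe pieces) and right deltoid muscle were sampled, washed in cold saline, gamma-counted and weighed. Results are %I.D./g.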

I.D./g	Compound
0.08%	CCC(C)N(C)C(=O)c1nc2ccccc2c(-c2ccccc2F)c1C (stereo not given)

Target: Translocator protein (Rattus norvegicus) (UniProt P16257)
Assay: Tissue (pituitary) concentration of radioactivity at 30 min post-injection into Albino male CD rats after pretreatment with cold PK 11195.
Type: functional, tissue-based
Conditions: Pituitary gland
Summary of the method: (§4)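 Blocking study in male albino CD rats, five per group. Immediately before the 11C radioligand (in saline, i.v. tail vein), rats received 30 µL tail-vein PK 11195 (5 mg/kg; 1.4-1.6 mg) in DMSO:EtOH 1:1, or vehicle. Rats were decapitated at 30 min. Tissues were dissected, washed, gamma-counted and weighed as in the biodistribution study. Results are %I.D./g.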

I.D./g	Compound
> 0.06%	CCC(C)N(C)C(=O)c1nc2ccccc2c(-c2ccccc2F)c1C (stereo not given)

Organism: Rattus norvegicus
Assay: Tissue (pituitary) distribution in Albino male CD rats after 15 minutes expressed as percent of injected dose per gram of organ.
Type: ADME, organism-based, Pituitary gland
Conditions: in vivo, 0.25 h
Summary of the method: as §3

I.D./g	Compound
0.27%	CCC(C)N(C)C(=O)c1nc2ccccc2c(-c2ccccc2F)c1C (stereo not given)

Organism: Rattus norvegicus
Assay: Tissue (pituitary) distribution in Albino male CD rats after 90 minutes expressed as percent of injected dose per gram of organ.
Type: ADME, organism-based, Pituitary gland
Conditions: in vivo, 1.5 h
Summary of the method: as §3

I.D./g	Compound
0.15%	CCC(C)N(C)C(=O)c1nc2ccccc2c(-c2ccccc2F)c1C (stereo not given)

Organism: Rattus norvegicus
Assay: Tissue (plasma) distribution in Albino male CD rats after 15 minutes expressed as percent of injected dose per gram of organ.
Type: ADME, organism-based
Conditions: in vivo, 0.25 h
Summary of the method: as §3

I.D./g	Compound
0.09%	CCC(C)N(C)C(=O)c1nc2ccccc2c(-c2ccccc2F)c1C (stereo not given)

Organism: Rattus norvegicus
Assay: Tissue (plasma) distribution in Albino male CD rats after 5 minutes expressed as percent of injected dose per gram of organ.
Type: ADME, organism-based
Conditions: in vivo
Summary of the method: as §3

I.D./g	Compound
0.11%	CCC(C)N(C)C(=O)c1nc2ccccc2c(-c2ccccc2F)c1C (stereo not given)

Organism: Rattus norvegicus
Assay: Tissue (plasma) distribution in Albino male CD rats after 90 minutes expressed as percent of injected dose per gram of organ.
Type: ADME, organism-based
Conditions: in vivo, 1.5 h
Summary of the method: as §3

I.D./g	Compound
0.04%	CCC(C)N(C)C(=O)c1nc2ccccc2c(-c2ccccc2F)c1C (stereo not given)

Target: Translocator protein (Rattus norvegicus) (UniProt P16257)
Assay: Tissue (spleen) concentration of radioactivity at 30 min post-injection into Albino male CD rats after pretreatment with cold PK 11195.
Type: functional, tissue-based
Conditions: not given
Summary of the method: as §4

I.D./g	Compound
< 0.09%	CCC(C)N(C)C(=O)c1nc2ccccc2c(-c2ccccc2F)c1C (stereo not given)

Organism: Rattus norvegicus
Assay: Tissue (heart) distribution in Albino male CD rats after 30 minutes expressed as percent of injected dose per gram of organ.
Type: ADME, organism-based
Conditions: in vivo, 0.5 h
Summary of the method: as §1

I.D./g	Compound
0.73%	CCC(C)N(C)C(=O)c1nc2ccccc2c(-c2ccccc2F)c1C (stereo not given)

Organism: Rattus norvegicus
Assay: Tissue (heart) distribution in Albino male CD rats after 5 minutes expressed as percent of injected dose per gram of organ.
Type: ADME, organism-based
Conditions: in vivo
Summary of the method: as §1

I.D./g	Compound
0.68%	CCC(C)N(C)C(=O)c1nc2ccccc2c(-c2ccccc2F)c1C (stereo not given)

Organism: Rattus norvegicus
Assay: Tissue (heart) distribution in Albino male CD rats after 60 minutes expressed as percent of injected dose per gram of organ.
Type: ADME, organism-based
Conditions: in vivo, 1 h
Summary of the method: as §1

I.D./g	Compound
0.6%	CCC(C)N(C)C(=O)c1nc2ccccc2c(-c2ccccc2F)c1C (stereo not given)

Organism: Rattus norvegicus
Assay: Tissue (intestine) distribution in Albino male CD rats after 30 minutes expressed as percent of injected dose per gram of organ.
Type: ADME, organism-based
Conditions: in vivo, 0.5 h
Summary of the method: as §1

I.D./g	Compound
0.31%	CCC(C)N(C)C(=O)c1nc2ccccc2c(-c2ccccc2F)c1C (stereo not given)

Organism: Rattus norvegicus
Assay: Tissue (intestine) distribution in Albino male CD rats after 5 minutes expressed as percent of injected dose per gram of organ.
Type: ADME, organism-based
Conditions: in vivo
Summary of the method: as §1

I.D./g	Compound
0.18%	CCC(C)N(C)C(=O)c1nc2ccccc2c(-c2ccccc2F)c1C (stereo not given)

Organism: Rattus norvegicus
Assay: Tissue (kidney) concentration of radioactivity at 30 min post-injection into Albino male CD rats with vehicle.
Type: ADME, organism-based
Conditions: in vivo, 0.5 h
Summary of the method: as §2

I.D./g	Compound
0.35%	CCC(C)N(C)C(=O)c1nc2ccccc2c(-c2ccccc2F)c1C (stereo not given)

Organism: Rattus norvegicus
Assay: Tissue (blood) distribution in Albino male CD rats after 90 minutes expressed as percent of injected dose per gram of organ.
Type: ADME, organism-based
Conditions: in vivo, 1.5 h
Summary of the method: as §1

I.D./g	Compound
0.05%	CCC(C)N(C)C(=O)c1nc2ccccc2c(-c2ccccc2F)c1C (stereo not given)

Organism: Rattus norvegicus
Assay: Tissue (cerebellum) distribution in Albino male CD rats after 30 minutes expressed as percent of injected dose per gram of organ.
Type: ADME, organism-based
Conditions: in vivo, 0.5 h
Summary of the method: as §1

I.D./g	Compound
0.09%	CCC(C)N(C)C(=O)c1nc2ccccc2c(-c2ccccc2F)c1C (stereo not given)

Organism: Rattus norvegicus
Assay: Tissue (cerebellum) distribution in Albino male CD rats after 60 minutes expressed as percent of injected dose per gram of organ.
Type: ADME, organism-based
Conditions: in vivo, 1 h
Summary of the method: as §1

I.D./g	Compound
0.07%	CCC(C)N(C)C(=O)c1nc2ccccc2c(-c2ccccc2F)c1C (stereo not given)

Organism: Rattus norvegicus
Assay: Tissue (intestine) distribution in Albino male CD rats after 15 minutes expressed as percent of injected dose per gram of organ.
Type: ADME, organism-based
Conditions: in vivo, 0.25 h
Summary of the method: as §1

I.D./g	Compound
0.37%	CCC(C)N(C)C(=O)c1nc2ccccc2c(-c2ccccc2F)c1C (stereo not given)
